From ChEMBL document CHEMBL1122852, “Imidazo[1,5-d][1,2,4]triazines as potential antiasthma agents” (J Med Chem, 1985)
Calls of active or inactive are those of the source. The calls are words filed in the database; no cut-off is given here.

Tests used:
[1] = organism: Mus musculus; experiment: Effective dose in mouse PCA test; type: functional
Summary of the method: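 Female CFW mice were passively sensitized with 50 µL of diluted homologous IgE-containing serum iv. Two days later compound was given po, 1 h before iv ovalbumin antigen plus Evans Blue dye. Mice were killed after 20 min, and each lesion area was scored as the product of two normal diameters.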

[2] = organism: Homo sapiens; experiment: Inhibitory activity against histamine release from antigen-challenged, sensitized human basophils; type: functional; settings: Homo sapiens
Summary of the method: (§1)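 Histamine release was induced by antigen challenge of sensitized human basophils in vitro. Compounds were first screened at a single concentration. Those reducing release by more than 50% went on to concentration-response testing to estimate IC50. Values are given with standard error and number of experiments.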

[3] = organism: Homo sapiens; experiment: Inhibitory activity against histamine release from antigen-challenged, sensitized human basophils; Fluorescent compound, obscuring the histamine assay; type: functional; summary of the method: as §1
[4] = system: Cavia porcellus; experiment: Compound was evaluated in the guinea pig anaphylaxis test for in vivo activity; Inactive, treated 12/19, control 16/20; type: functional, organism-based

Row | Compound | IC50 [2] [µM] | further results
1 | CCCc1nc(C)c2c(C)nnc(O)n12 | 14 | ED50 [1]: 109 mg/kg
2 | CCCc1nnc(O)n2c(CCC)nc(C)c12 | 16 | ED50 [1]: 114 mg/kg
3 | Cc1nnc(O)n2c(C)nc(C)c12 |  | IC50 [3]: Fluoroescent compound, obscuring the histamine assay
4 | Cn1c(=O)c2[nH]cnc2n(C)c1=O |  | Activity [4]: inactive
5 | CCCc1nc(C)c2c(CC)nnc(O)n12 | 15.6 | ED50 [1]: 146 mg/kg
6 | CCc1nc(C)c2c(-c3ccccc3)nnc(SC)n12 | > 48 | 
7 | CCCC1NN=C(SC)n2c1cnc2C (stereo not drawn) | > 48 | 
8 | Cc1nnc(S)n2cncc12 | > 48 | 
9 | CCOC(=O)CSc1nncc2cnc(C)n12 | 52 | 
10 | CNc1nncc2c(C)ncn12 | > 48 | 
11 | CCCc1nc(C)c2cnn(CC(O)CO)c(=O)n12 (stereo not drawn) | > 48 | 
12 | COc1ccc(-c2ncc3cnnc(O)n23)cc1 | > 48 | 
13 | COCc1ncc2cnnc(SC)n12 | > 48 | 
14 | CN1CCN(c2nncc3cncn23)CC1 | > 48 | 
15 | Cc1nc(C)n2c(=O)n(C)ncc12 | > 48 | 
16 | CCCCc1nnc(O)n2c(CCC)nc(C)c12 | > 48 | 
17 | CCn1ncc2c(C)nc(C(C)C)n2c1=O | > 48 | 
18 | Cc1ncn2c(Nc3cccnc3)nncc12 | > 48 | 
19 | c1ccc(C(c2ccccc2)N2CCN(c3nncc4cncn34)CC2)cc1 | > 48 | 
20 | CCCc1ncc2c(C)nnc(O)n12 | > 48 | 
21 | Cn1c(=O)c2nc[nH]c2n(C)c1=O.O [THEOPHYLLINE] | 335 | ED50 [1]: 140 mg/kg
22 | C=CCSc1nncc2c(CC)ncn12 | > 48 | 
23 | Cn1ncc2cnc(Cc3ccccc3)n2c1=O | > 48 | 
24 | CCCc1nc(Br)c2cnnc(O)n12 | > 48 | 
25 | C=CCn1ncc2c(CCC)ncn2c1=O | > 48 | 
26 | C=CCn1ncc2c(C)nc(Cc3ccccc3)n2c1=O | > 48 | 
27 | Cc1ncn2c(NCc3ccco3)nncc12 | > 48 | 
28 | O=C(CSc1nncc2cncn12)c1ccccc1 | > 48 | 
29 | C=CCn1ncc2cnc(C)n2c1=S | > 48 | 
